Bioassay records: PubChem, Johns Hopkins Ion Channel Center
MrgX1 agonist: activates human MrgX1 receptor signaling. 310,000 compounds, 0.44% hits. Q96LB2. B-score at 10 µM. MrgX1-HEK293 cells, Fluo-4 calcium fluorescence, agonist mode; stronger effect = higher value;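 active means calcium response B-score plate-corrected fluorescence ratio at least 3 library SD, with starting fluorescence B-score inside 5 SD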
Target sequence (Q96LB2 whole entry, looked up): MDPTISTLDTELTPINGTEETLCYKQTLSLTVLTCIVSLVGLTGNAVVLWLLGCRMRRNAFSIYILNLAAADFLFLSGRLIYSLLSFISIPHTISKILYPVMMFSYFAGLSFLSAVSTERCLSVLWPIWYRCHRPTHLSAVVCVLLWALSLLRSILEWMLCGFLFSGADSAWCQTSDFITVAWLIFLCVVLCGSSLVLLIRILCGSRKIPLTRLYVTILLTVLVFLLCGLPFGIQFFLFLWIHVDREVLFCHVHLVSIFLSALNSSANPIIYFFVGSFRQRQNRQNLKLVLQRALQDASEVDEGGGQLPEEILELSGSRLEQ
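times = overnight plating, then 30 min 37 °C plus 30 min room-temperature dye loading | assay system = stable human MrgX1 HEK293 cell line | input = fifteen thousand cells per well | signal = kinetic calcium dye fluorescence, Fluo-4 NW | dosing = compound delivered in addition one of three | read-out = B-scored fluorescence response ratio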
MrgX1 allo act: human MrgX1 positive allosteric modulation, primary screen; 310,000 compounds, 0.63% hits; B-score at 10 µM; AID 588675; Q96LB2; MrgX1-HEK293, Fluo-4 calcium flux, FDSS; stronger effect = higher value;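 active means plate-corrected calcium response at least 3 library SD above typical, normal starting fluorescence, not activating the receptor alone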;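 further: compound read alongside a low EC10 to EC30 dose of BAM8-22 agonist; peak minus trough fluorescence over baseline measured at the second addition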
RGS4 inh: human RGS4 inhibition; HEK293 M3R/RGS4 inducible, Fluo-4 calcium flux; stronger effect = higher value; triggered by carbachol at its EC20; B-score at 10 µM; P49798; 310,000 compounds, 0.45% hits; AID 463165;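 active means B-score, a plate-corrected calcium signal, over three deviations above library mean, with baseline fluorescence within five deviations of library mean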;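 further: RGS4 expression induced by doxycycline in cells with stable M3 receptor; B-score is computed from the integrated fluorescence ratio over baseline after carbachol; higher B-score means a larger calcium signal and so more RGS4 inhibition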
Target sequence (P49798 whole entry, looked up): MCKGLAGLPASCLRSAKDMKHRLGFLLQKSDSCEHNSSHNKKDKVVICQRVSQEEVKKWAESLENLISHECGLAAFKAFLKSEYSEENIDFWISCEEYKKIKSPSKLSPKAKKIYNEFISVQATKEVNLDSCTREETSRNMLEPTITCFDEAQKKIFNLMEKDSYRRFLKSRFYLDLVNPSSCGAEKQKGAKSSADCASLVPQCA
RGS4 pot: RGS4 potentiation or activation | HEK293 M3R/inducible RGS4, carbachol calcium flux Fluo4; stronger effect = lower value | 310,000 compounds, 0.92% hits | B-score at 10 µM;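 active means B-score of the integrated calcium signal more than 4 SD below the library mean, with starting fluorescence not abnormally high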;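 further: negative B-score means reduced calcium response which marks RGS4 activation or potentiation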
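Test system: HEK293 cells with stable M3R and inducible RGS4; also added: carbachol at ECmax as muscarinic agonist stimulus; schedule: dye loading 30 min 37 °C, buffer rest 30 min RT; technique: kinetic calcium fluorescence imaging with Fluo4-AM dye, 2 µM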
MrgX1 antagonist: blocks BAM8-22 activation of human MrgX1 receptor; AID 588676; MRGX1-HEK293 calcium flux, Fluo-4, BAM8-22 antagonism; stronger effect = lower value; Q96LB2; B-score at 10 µM; 310,000 compounds, 1.3% hits;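 active means calcium-response B-score plate-corrected more than 3 library SD below zero, starting fluorescence within 5 deviations, no agonist response on first addition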;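 further: peak minus trough fluorescence over baseline after final BAM8-22 challenge near maximal dose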
RGS4 activ val: RGS4 activation, validation assay; 1,100 compounds, 89% hits; shares compounds with RGS4 pot; HEK293 M3R/RGS4 inducible, carbachol calcium flux Fluo4; inhibition, % at 10 µM;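 active means inhibition above 3 SD of the buffer control wells, cut at about 41% in these data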;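 further: signal is the integrated peak-minus-minimum Fluo4 fluorescence over baseline ratio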
M3R Ca counter: RGS4 activator counter-screen hit in non-induced cells | HEK293 M3R non-induced RGS4, Fluo4 calcium flux; after carbachol challenge at its EC90 | inhibition, % at 10 µM | shares compounds with RGS4 pot | AID 602283 | 1,100 compounds, 82% hits;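 active means inhibition exceeding 3 SD of buffer-only control wells, cut at about 26% in these data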;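 further: percent drop in integrated peak-minus-baseline over baseline Fluo4 ratio after carbachol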
Active calls of the source: *; i = inactive; . = no result given. Compounds with a hit are over-represented: about 3.5% of the library has one in this group of screens.

SMILES	MrgX1 agonist	MrgX1 allo act	RGS4 inh	RGS4 pot	MrgX1 antagonist	RGS4 activ val	M3R Ca counter
COc1cccc(-c2ccc(NC(=O)C3CCCN(Cc4cnn(C(C)C)c4)C3)cc2)c1 (stereo unspecified)	i	i	i	-10.9*	i	92.0*	78.8*
Cc1ccccc1Cn1c(C(=O)OC(C)C)cc2c1ccn2C	i	i	i	-8.02*	i	90.0*	50.3*
CCOC(=O)c1sc(Nc2nc3c(OC)cccc3s2)nc1C	i	i	i	-7.76*	i	93.0*	79.3*
O=C1CCc2ccc(OCCCCN3CCN(c4cccc(Cl)c4Cl)CC3)cc2N1	i	i	i	-9.17*	i	79.0*	65.3*
O=C(COc1ccccc1)N1CCN=C1SCc1cccnc1	i	i	i	i	i	.	.
O=C(N/N=C/c1cccc([N+](=O)[O-])c1)c1ccc(COc2ccccc2-c2ccccc2)cc1	i	i	i	i	i	.	.
Cc1ccccc1-c1nn2c(-c3ccccc3)nnc2s1	i	i	i	-7.72*	i	0.0	0.0
CCOC(=O)c1oc2ccc(CNC3CCCCC3)c(Cl)c2c1C	i	i	i	-7.8*	i	93.5*	92.3*
N#Cc1nc(-c2cccs2)oc1NCc1ccccc1	i	i	i	i	i	.	.
Nc1cccc(C(=O)N/N=C/c2ccsc2)c1	i	i	i	i	i	.	.
Cc1ccc(OCC(=O)O/N=C(\N)Cc2ccc([N+](=O)[O-])cc2)cc1C	i	i	i	-10.8*	i	0.0	0.0
Cc1ccc(NC(=O)CSc2nnc(C)n2CC2CCCO2)cc1 (stereo unspecified)	i	i	i	i	i	.	.
O=S(=O)(c1ccc2ccccc2c1)N1CCN(CCO)CC1	i	i	i	i	i	.	.
COc1ccc(C(=O)NCCc2nnc3ccc(SCC(=O)Nc4ccccc4)nn23)cc1	i	i	i	i	i	.	.
CC(C)c1ccc(NC(=O)CCNS(=O)(=O)c2cccc3nsnc23)cc1	i	i	i	-8.02*	i	0.0	0.0
Cc1cccc(Nc2nc(NCc3ccco3)nc(N)c2[N+](=O)[O-])c1	i	i	i	i	i	.	.
O=C(c1ccc2c(c1)OCO2)C1CCCN(Cc2c(F)ccc(F)c2F)C1 (stereo unspecified)	i	i	i	-7.86*	i	92.5*	57.8*
Cc1cccc(CSCc2ccc(C(=O)O)o2)c1	i	i	i	i	i	.	.
N#Cc1c(N2CCN(C(=O)c3ccco3)CC2)nc(-c2ccccc2)c2c1CCCC2	i	i	i	-8.16*	i	91.0*	48.3*
COc1cc2ccccc2cc1C(=O)NCCCN1CCOCC1	i	i	i	i	i	.	.
CCN1CCN(CCCNC(=O)c2ccc3c(Cl)c4c(nc3c2)CCCC4)CC1	i	i	i	-8.56*	i	81.5*	49.8*
CCC(C)c1ccccc1N1CC(C(=O)Nc2ccc(S(=O)(=O)N3CCOCC3)cc2)CC1=O (stereo unspecified)	i	i	i	i	i	.	.
COC(=O)c1ccc(CN2CCC(Oc3cccc(C(=O)N4CCCC4)c3)CC2)cc1	i	i	i	-7.96*	i	87.0*	58.8*
COc1ccc(CN(C(=O)CSc2nnc(-c3ccc(F)cc3)o2)c2ccc(F)cc2)cc1	i	i	i	i	i	.	.
CN1/C(=C\C(=O)Nc2ccc(F)cc2)C(C)(C)c2ccccc21	i	i	i	-8.8*	i	50.5*	25.8*
SMILES	MrgX1 agonist	MrgX1 allo act	RGS4 inh	RGS4 pot	MrgX1 antagonist	RGS4 activ val	M3R Ca counter
Cc1cc(NC(=O)CSc2nnc(-c3cccs3)n2N)no1	i	i	i	i	i	.	.
COc1cc(-c2nnn(CC(=O)NC3CCS(=O)(=O)C3)n2)ccc1OCc1ccccc1 (stereo unspecified)	i	i	i	i	i	.	.
COc1ccc(-c2oc3ncnc(NCCN4CCOCC4)c3c2-c2ccc(OC)cc2)cc1	i	i	i	-9.85*	i	88.5*	70.3*
COc1ccc(-c2nc(CS(=O)CC(=O)NCCN3CCCCC3C)c(C)o2)cc1OC (stereo unspecified)	i	i	i	i	i	.	.
COCc1ccc(C(=O)N(C)C2CCCN(Cc3ccccc3F)C2)o1 (stereo unspecified)	i	i	i	-8.63*	i	56.5*	0.0
COc1cc(/C=C2\C(=O)ON=C2c2ccccc2)cc(OC)c1OC	i	i	i	i	i	.	.
CCCc1nnc(NC(=O)C2CC(=O)N(C3CCCC3)C2)s1 (stereo unspecified)	i	i	i	i	i	.	.
CN(C)C(C)(C)C#CC(O)(c1ccccc1)c1ccccc1	i	i	i	-8.72*	i	92.0*	88.3*
Cc1ccc(NC(=O)c2cc(-c3cccs3)nc3ccccc23)nc1	i	i	i	-7.86*	i	78.0*	0.0
CCCCOc1ccc(S(=O)(=O)n2c(C)nc3ccccc32)cc1	i	i	i	-8.3*	i	93.0*	95.8*
Cc1ccc(S(=O)(=O)N/N=C/c2cccc3c2OCCO3)cc1	i	i	i	i	i	.	.
COCCn1c(=NC(=O)CSCC(=O)N2CCOCC2)sc2cc(C)ccc21	i	i	i	i	i	.	.
CC1CCN(c2ccccc2NC(=O)c2ccc(Br)o2)CC1	i	i	i	-9.4*	i	54.0*	0.0
CCC[C@@H](NS(=O)(=O)c1ccc(C)cc1)C(=O)Oc1ccc2c3c(c(=O)oc2c1)CCC3	i	i	i	-7.56*	i	92.0*	71.3*
Cc1c(CCOC(=O)CC23CC4CC(CC(C)(C4)C2)C3)sc[n+]1CC(=O)c1ccccc1	i	i	i	i	i	.	.
CCc1ccc(NS(=O)(=O)c2cccc3nsnc23)cc1	i	i	i	-8.56*	i	72.5*	83.8*
O=C(OCCN1CCCCC1)C1(c2ccccc2)CCCC1	i	i	i	-9.98*	i	92.5*	92.3*
COC(=O)/C=c1/s/c(=C(/C#N)C(=O)N2CCCCC2)n(-c2ccccc2)c1=O	i	i	i	i	i	.	.
Cc1ccccc1CC1(CO)CCCN(C(=O)c2ccc3ncccc3c2)C1 (stereo unspecified)	i	i	i	-10.4*	i	62.0*	83.8*
